From ChEMBL document CHEMBL3526048, “In vitro metabolism of rivoglitazone, a novel peroxisome proliferator-activated receptor γ agonist, in rat, monkey, and human liver microsomes and freshly isolated hepatocytes” (Drug Metab Dispos, 2011)

What was measured:
[1] = Drug metabolism in human hepatocytes assessed as formation of 5-(4-((6-hydroxy-1-methyl-1H-benzo[d]imidazol-2-yl)methoxy)benzyl)thiazolidine-2,4-dione at 30 uM after 3 hrs by radio-HPLC/LC-MS/MS analysis in presence of NADPH-generating system and NADPH-generating system/SAM; format: ADME, cell-based, Hepatocyte
Cytochrome P450 2C19 = Cytochrome P450 2C19 (Homo sapiens, UniProt P33261); experiment: Activity of human CYP2C19 expressed in microsomes isolated from baculovirus infected insect cell assessed as enzyme-mediated 3-(4-((6-methoxy-1-methyl-1H-benzo[d]imidazol-2-yl)methoxy)phenyl)-2-(methylsulfinyl)propanamide formation at 20 uM after 2 hrs by radio-HPLC/LC-MS/MS analysis in presence of NADPH-generating system/SAM; format: ADME
[2] = biological target: T1, UDP-glucuronosyltransferase 1A3 (Homo sapiens, UniProt P35503); experiment: Activity of human UGT1A3 expressed in microsomes isolated from baculovirus infected insect cell assessed as enzyme-mediated 5-(4-((6-hydroxy-1-methyl-1H-benzo[d]imidazol-2-yl)methoxy)benzyl)thiazolidine-2,4-dione formation at 20 uM after 4 hrs by radio-HPLC/LC-MS/MS analysis in presence of NADPH-generating system/SAM; format: ADME
T1 sequence (P35503 whole entry): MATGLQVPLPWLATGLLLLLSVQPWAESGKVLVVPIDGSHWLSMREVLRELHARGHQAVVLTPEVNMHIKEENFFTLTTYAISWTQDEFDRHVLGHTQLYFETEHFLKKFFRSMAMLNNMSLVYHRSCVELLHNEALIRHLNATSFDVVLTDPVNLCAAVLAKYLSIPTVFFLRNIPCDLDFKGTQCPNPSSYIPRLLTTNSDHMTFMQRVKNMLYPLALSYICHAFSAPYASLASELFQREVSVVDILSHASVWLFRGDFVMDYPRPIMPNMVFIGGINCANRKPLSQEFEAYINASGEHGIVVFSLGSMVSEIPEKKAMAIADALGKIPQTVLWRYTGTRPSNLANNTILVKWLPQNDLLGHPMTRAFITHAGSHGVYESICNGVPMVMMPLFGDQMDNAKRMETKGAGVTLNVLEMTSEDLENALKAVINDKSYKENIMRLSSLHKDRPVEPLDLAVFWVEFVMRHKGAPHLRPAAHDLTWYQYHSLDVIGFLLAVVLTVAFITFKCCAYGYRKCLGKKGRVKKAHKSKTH

Cytochrome P450 1A2 = biological target: T2, Cytochrome P450 1A2 (Homo sapiens, UniProt P05177); experiment: Activity of human CYP1A2 expressed in microsomes isolated from baculovirus infected insect cell assessed as enzyme-mediated 5-hydroxy-5-(4-((6-methoxy-1-methyl-1H-benzo[d]imidazol-2-yl)methoxy)benzyl)thiazolidine-2,4-dione formation at 20 uM after 2 hrs by radio-HPLC/LC-MS/MS analysis in presence of NADPH-generating system and NADPH-generating system/SAM; format: ADME
T2 sequence (P05177 whole entry): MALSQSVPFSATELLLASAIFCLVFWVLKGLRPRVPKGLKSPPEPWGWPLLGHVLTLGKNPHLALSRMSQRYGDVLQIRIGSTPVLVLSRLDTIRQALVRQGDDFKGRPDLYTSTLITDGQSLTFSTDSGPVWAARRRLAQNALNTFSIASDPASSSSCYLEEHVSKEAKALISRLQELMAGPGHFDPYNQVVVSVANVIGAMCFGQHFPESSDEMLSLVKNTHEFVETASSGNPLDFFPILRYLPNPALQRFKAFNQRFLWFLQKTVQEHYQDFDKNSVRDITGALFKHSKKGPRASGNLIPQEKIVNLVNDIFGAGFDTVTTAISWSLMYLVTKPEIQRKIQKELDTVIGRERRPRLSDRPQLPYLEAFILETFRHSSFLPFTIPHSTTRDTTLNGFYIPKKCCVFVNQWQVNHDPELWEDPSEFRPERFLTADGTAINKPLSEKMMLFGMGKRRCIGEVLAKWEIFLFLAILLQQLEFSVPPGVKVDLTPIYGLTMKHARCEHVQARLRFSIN
How it was run: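 Baculovirus/insect-cell microsomes expressing single human CYPs, 1 mg/ml protein, with 50 mM potassium phosphate (pH 7.4) or 100 mM Tris-HCl (pH 7.5). NADPH-generating system: 2 mM NADP⁺, 20 mM glucose 6-phosphate, 2 units/ml G6PDH, 10 mM MgCl₂. [¹⁴C]rivoglitazone at 20 μM, 2 h at 37°C with shaking. Control used insect-cell control supersomes. Stopped with acetonitrile; supernatant concentrated under nitrogen; metabolites analysed by radio-HPLC, LC-MS and LC-MS/MS.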

Cytochrome P450 3A5 = Cytochrome P450 3A5 (Homo sapiens, UniProt P20815); experiment: Activity of human CYP3A5 expressed in microsomes isolated from baculovirus infected insect cell assessed as enzyme-mediated 5-(4-((6-methoxy-1H-benzo[d]imidazol-2-yl)methoxy)benzyl)thiazolidine-2,4-dione formation at 20 uM after 2 hrs by radio-HPLC/LC-MS/MS analysis in presence of NADPH-generating system and NADPH-generating system/SAM; format: ADME
How it was run: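 cDNA-expressed human CYP3A5 in baculovirus-insect-cell microsomes (1 mg/ml protein) was incubated with [¹⁴C]rivoglitazone (20 μM) in 50 mM potassium phosphate (pH 7.4) or 100 mM Tris-HCl (pH 7.5). NADPH-generating system: 2 mM NADP⁺, 20 mM glucose 6-phosphate, 2 units/ml G6PDH, 10 mM MgCl₂. Incubation ran 2 h at 37°C with shaking; insect-cell control supersomes served as control. Acetonitrile stop, supernatant concentrated, then radio-HPLC, LC-MS and LC-MS/MS.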

[3] = biological target: T3, UDP-glucuronosyltransferase 1A6 (Homo sapiens, UniProt P19224); experiment: Activity of human UGT1A6 expressed in microsomes isolated from baculovirus infected insect cell assessed as enzyme-mediated (2S,3S,4S,5R,6R)-3,4,5-trihydroxy-6-(5-(4-((6-methoxy-1-methyl-1H-benzo[d]imidazol-2-yl)methoxy)benzyl)-2,4-dioxothiazolidin-3-yl)tetrahydro-2H-pyran-2-carboxylic acid formation at 20 uM after 4 hrs by radio-HPLC/LC-MS/MS analysis in presence of UDPGA; format: ADME
T3 sequence (P19224 whole entry): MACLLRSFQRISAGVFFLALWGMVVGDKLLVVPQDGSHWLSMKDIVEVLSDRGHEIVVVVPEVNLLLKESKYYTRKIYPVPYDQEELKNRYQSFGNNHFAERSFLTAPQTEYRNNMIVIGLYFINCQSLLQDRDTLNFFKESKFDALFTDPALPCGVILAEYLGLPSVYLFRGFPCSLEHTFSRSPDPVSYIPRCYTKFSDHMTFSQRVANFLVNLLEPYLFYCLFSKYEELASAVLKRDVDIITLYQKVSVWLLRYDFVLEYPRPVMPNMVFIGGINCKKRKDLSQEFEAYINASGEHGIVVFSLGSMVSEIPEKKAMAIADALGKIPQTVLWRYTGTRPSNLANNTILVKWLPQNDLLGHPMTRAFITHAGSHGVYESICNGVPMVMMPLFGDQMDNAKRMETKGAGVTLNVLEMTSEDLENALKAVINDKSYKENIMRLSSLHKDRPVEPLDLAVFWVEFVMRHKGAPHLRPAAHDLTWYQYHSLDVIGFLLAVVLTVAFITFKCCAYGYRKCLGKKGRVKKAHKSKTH

Cytochrome P450 2C19, sequence (P33261 whole entry): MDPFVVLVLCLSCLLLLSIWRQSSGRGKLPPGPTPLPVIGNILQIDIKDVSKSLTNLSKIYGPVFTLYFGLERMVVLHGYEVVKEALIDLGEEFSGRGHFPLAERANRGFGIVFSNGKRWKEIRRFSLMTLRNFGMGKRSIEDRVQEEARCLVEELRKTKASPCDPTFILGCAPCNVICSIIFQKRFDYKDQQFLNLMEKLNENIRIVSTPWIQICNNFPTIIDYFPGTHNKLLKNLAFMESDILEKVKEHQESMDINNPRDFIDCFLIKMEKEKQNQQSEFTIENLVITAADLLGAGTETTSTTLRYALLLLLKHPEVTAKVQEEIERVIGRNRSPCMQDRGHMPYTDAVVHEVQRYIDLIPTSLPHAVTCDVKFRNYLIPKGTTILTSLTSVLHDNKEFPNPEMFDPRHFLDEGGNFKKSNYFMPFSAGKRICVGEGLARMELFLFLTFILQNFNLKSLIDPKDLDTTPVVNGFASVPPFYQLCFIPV
Cytochrome P450 3A5, sequence (P20815 whole entry): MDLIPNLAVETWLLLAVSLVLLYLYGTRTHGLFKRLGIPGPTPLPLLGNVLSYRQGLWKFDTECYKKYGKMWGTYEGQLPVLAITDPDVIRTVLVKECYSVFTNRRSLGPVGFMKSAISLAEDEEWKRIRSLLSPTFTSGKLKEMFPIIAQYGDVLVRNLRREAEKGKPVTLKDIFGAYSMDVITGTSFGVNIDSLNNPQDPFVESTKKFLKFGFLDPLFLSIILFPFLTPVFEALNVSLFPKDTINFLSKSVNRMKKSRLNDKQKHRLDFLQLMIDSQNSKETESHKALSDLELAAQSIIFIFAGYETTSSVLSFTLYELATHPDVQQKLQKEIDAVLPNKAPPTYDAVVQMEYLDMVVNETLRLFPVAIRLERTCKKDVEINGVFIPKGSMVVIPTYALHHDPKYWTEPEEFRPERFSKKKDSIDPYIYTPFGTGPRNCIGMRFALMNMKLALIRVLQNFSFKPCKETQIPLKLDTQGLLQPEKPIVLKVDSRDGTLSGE

Drug metabolism [1]: metabolite_detected | Drug metabolism (Cytochrome P450 2C19): metabolite_not_detected | Drug metabolism [2]: metabolite_not_detected | Drug metabolism (Cytochrome P450 1A2): metabolite_detected | Drug metabolism (Cytochrome P450 3A5): metabolite_detected | Drug metabolism [3]: metabolite_not_detected
SMILES: COc1ccc2nc(COc3ccc(C[14CH]4SC(=O)NC4=O)cc3)n(C)c2c1.Cl (racemic)
